This note sets out measurements from ChEMBL document CHEMBL1133538, “7-Deazaadenines bearing polar substituents: structure-activity relationships of new A(1) and A(3) adenosine receptor antagonists” (J Med Chem, 2000).

Molecules are shown by their SMILES. Converted amounts (≈) assume the structure as drawn.

The first series concerns the target T1, Adenosine receptor A1 (Rattus norvegicus) (UniProt P25099).
T1 sequence (whole entry): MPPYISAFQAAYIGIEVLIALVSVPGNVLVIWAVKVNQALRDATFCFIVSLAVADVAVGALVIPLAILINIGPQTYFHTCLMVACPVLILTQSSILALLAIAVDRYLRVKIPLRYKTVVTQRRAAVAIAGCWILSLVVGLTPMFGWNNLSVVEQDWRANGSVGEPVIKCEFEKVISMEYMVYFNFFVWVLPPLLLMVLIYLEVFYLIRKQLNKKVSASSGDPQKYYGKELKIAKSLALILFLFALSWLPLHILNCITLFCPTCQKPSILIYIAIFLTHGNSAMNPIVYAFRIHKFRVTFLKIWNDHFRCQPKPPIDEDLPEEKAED
The series can be described thus: Ratio between solubility and Ki for A1 adenosine receptor.
Details: not given
Turning to `CCC(CO)Nc1nc(-c2ccc(Cl)cc2)nc2c1c(C)c(C)n2[C@H](C)c1ccccc1` (stereo partly specified), the Ratio came to 4.
Turning to `C[C@@H](c1ccccc1)n1c2ccccc2c2c(N)nc(-c3ccccn3)nc21`, the Ratio worked out at 9.
For the compound `Cc1c(C)n([C@H](C)c2ccccc2)c2nc(-c3ccccc3)nc(NCCN)c12`, the Ratio was 7.
`C[C@H](c1ccccc1)n1c2ccccc2c2c(N)nc(-c3ccncc3)nc21`: the Ratio worked out at 142.
Same read-out and setting: next, `CCC(CO)Nc1nc(-c2ccccc2)nc2c1c(C)c(C)n2C1CCCC1` (stereo unspecified): 11.

A further series deals with T2, Adenosine receptor A1 (Rattus norvegicus, UniProt P25099).
T2 sequence (P25099 whole entry): T1 sequence (whole entry)
The series can be described thus: Tested for its binding affinity at adenosine A1 receptor in rat brain cortical membrane preparations using [3H]CCPA as a radioligand. The series is classed as cell membranes.
Details: not given
Put shortly:
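Rat brain cortical membranes, A1 agonist radioligand [3H]CCPA at 0.5 nM. Compounds dissolved in DMSO, diluted into aqueous buffer, tested at 5-7 concentrations in triplicate, at least three separate experiments.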
For `Cc1c(C)n([C@H](C)c2ccccc2)c2nc(-c3ccccc3O)nc(N)c12`, the Ki amounted to 240 nM. This counts as sub-micromolar.
Still for that read-out and setting: then `Nc1nc(-c2ccccn2)nc2c1c1c(n2-c2ccccc2)CCCC1`, with 8900 nM; and `C[C@H](c1ccccc1)n1c2ccccc2c2c(N)nc(-c3cccs3)nc21`, with 36 nM; and `Cc1c(C)n([C@H](C)c2ccccc2)c2nc(-c3cccs3)nc(N)c12`, with 19 nM.
Same read-out and setting: then `Cc1c(C)n([C@H](C)c2ccccc2)c2nc(-c3ccncc3)nc(N)c12`, with 46 nM; and `CCC(CO)Nc1nc(-c2ccc(Cl)cc2)nc2c1c(C)c(C)n2[C@H](C)c1ccccc1` (stereo partly specified), with 2600 nM; and `C[C@@H](c1ccccc1)n1c2ccccc2c2c(N)nc(-c3ccccn3)nc21`, with 540 nM.
Still for that read-out and setting: next, `C[C@@H](c1ccccc1)n1c2c(c3c(N)nc(-c4ccccn4)nc31)CCCC2`: 12500 nM; `Cc1c(C)n([C@H](C)c2ccccc2)c2nc(-c3ccccc3)nc(NCCN)c12`: 3580 nM.
With `Cc1c(C)n([C@H](C)c2ccccc2)c2nc(-c3ccco3)nc(N)c12`, affinity was put at a Ki of 16 nM.
On the same count and under the same terms, next, `C[C@H](c1ccccc1)n1c2c(c3c(N)nc(-c4cccnc4)nc31)CCCC2`: 1300 nM.
Same read-out and setting: then `Cc1c(C)n([C@H](C)c2ccccc2)c2nc(-c3cc[n+]([O-])cc3)nc(N)c12`, with 490 nM.
Still for that read-out and setting: next, `Cc1[nH]c2nc(C(C)c3ccccc3)nc(N)c2c1C` (stereo unspecified): 6840 nM.
On to `C[C@H](c1ccccc1)n1c2c(c3c(N)nc(-c4cc[n+]([O-])cc4)nc31)CCCC2`, for which affinity was put at a Ki of 1850 nM.
The same measure, in the same setting: next, `Cc1c(C)n([C@H](C)c2ccccc2)c2nc(-c3ccccc3)nc(N[C@@H](C)c3ccccc3)c12`: 18300 nM; `C[C@H](c1ccccc1)n1c2ccccc2c2c(N)nc(-c3cccnc3)nc21`: 92 nM; `C[C@H](c1ccccc1)n1c2ccccc2c2c(N)nc(-c3ccncc3)nc21`: 21 nM.
The same measure, in the same setting: then `CCC(CO)Nc1nc(-c2ccccc2)nc2c1c(C)c(C)n2C1CCCC1` (stereo unspecified), with 1240 nM; and `Nc1nc(-c2ccncc2)nc2c1c1c(n2-c2ccccc2)CCCC1`, with 600 nM.
Same read-out and setting: then `Cc1c(C)n([C@H](C)c2ccccc2)c2nc(-c3cnccn3)nc(N)c12`, with 560 nM.
In the case of `Cc1c(C)n([C@H](C)c2ccccc2)c2nc(-c3ccccn3)nc(N)c12`, the Ki was determined as 2100 nM.

For another series, the target named is Adenosine receptor A1 (Homo sapiens) (UniProt P30542). The series is described as follows: Binding affinity against adenosine A1 receptor expressed in CHO cells using [3H]CCPA.
Sequence of Adenosine receptor A1 (Homo sapiens) (P30542 whole entry, looked up): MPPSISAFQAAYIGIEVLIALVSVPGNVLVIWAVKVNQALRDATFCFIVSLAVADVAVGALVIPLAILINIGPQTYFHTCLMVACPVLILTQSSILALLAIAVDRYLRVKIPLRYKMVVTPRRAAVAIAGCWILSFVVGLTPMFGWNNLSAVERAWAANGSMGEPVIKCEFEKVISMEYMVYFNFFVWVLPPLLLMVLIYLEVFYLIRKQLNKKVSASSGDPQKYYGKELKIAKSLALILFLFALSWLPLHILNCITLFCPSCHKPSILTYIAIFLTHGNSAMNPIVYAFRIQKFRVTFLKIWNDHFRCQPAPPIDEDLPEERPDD
Details: not given
With `Cc1c(C)n([C@H](C)c2ccccc2)c2nc(-c3ccncc3)nc(N)c12`, the inhibition constant Ki was found to be 8.8 nM.

The next series addresses T1, Adenosine receptor A1 (Rattus norvegicus). The series can be described thus: Binding affinity against adenosine A1 receptor in rat brain cortical membrane preparations using [3H]CCPA at 30 uM.
Details: not given
The series is classed as cell membranes. Summed up:
(§1)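 Rat brain cortical membranes with [3H]CCPA (0.5 nM) as A1 radioligand. Compounds from DMSO stock diluted into aqueous buffer. Value given as percent inhibition of specific radioligand binding at the single stated concentration.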
For `COc1ccccc1-c1nc(N)c2c(C)c(C)n([C@H](C)c3ccccc3)c2n1`, the inhibition turned out to be 38%.
On the same count and under the same terms, next, `Cc1c(C)n([C@H](C)c2ccccc2)c2nc(-c3ccccc3)nc(NC3CCCC3)c12`: 41%; `Cc1c(C)n([C@H](C)c2ccccc2)c2nc(C(C)c3ccccc3)nc(N)c12` (stereo partly specified): 33%.

Another series deals with Adenosine receptor A2a (Rattus norvegicus) (UniProt P30543). The series is described as follows: Binding affinity against adenosine A2A receptor in rat striatal membrane preparations using [3H]CGS-21680 at 1 uM. Type of series: cell membranes. The settings on record: Striatum. Summed up: (§2)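 Rat striatal membranes, A2A-selective agonist [3H]CGS21680 at 5 nM. Compounds dissolved in DMSO, diluted into aqueous buffer. Value given as percent inhibition of radioligand binding at the single stated concentration.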
Sequence of Adenosine receptor A2a (Rattus norvegicus) (P30543 whole entry): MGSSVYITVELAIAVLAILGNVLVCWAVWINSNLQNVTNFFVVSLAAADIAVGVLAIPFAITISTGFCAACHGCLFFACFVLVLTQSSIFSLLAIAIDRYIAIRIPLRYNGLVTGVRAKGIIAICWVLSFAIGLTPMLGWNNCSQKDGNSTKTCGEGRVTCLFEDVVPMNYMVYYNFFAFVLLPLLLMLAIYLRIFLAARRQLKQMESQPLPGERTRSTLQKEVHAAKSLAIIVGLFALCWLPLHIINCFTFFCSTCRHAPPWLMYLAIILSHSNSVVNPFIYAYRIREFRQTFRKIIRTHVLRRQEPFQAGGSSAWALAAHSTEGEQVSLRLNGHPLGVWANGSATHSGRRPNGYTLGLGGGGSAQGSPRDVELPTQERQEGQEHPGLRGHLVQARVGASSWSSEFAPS
`C[C@@H](c1ccccc1)n1c2ccccc2c2c(N)nc(-c3ccccn3)nc21` showed an inhibition of 6%.

The target is the same in another series. The series can be described thus: Binding affinity against adenosine A2A receptor in rat striatal membrane preparations using [3H]CGS-21680 at 3 uM. As to conditions: Striatum. The series is classed as cell membranes. Summed up:
as §2
For `C[C@H](c1ccccc1)n1c2ccccc2c2c(N)nc(-c3cccs3)nc21`, the inhibition was 32%.

In the next series the target is T3, Adenosine receptor A2a (Rattus norvegicus, UniProt P30543). The series can be described thus: (§3) Binding affinity against adenosine A2A receptor in rat striatal membrane preparations using [3H]CGS-21680 at 10 uM. Type of series: cell membranes, Striatum.
T3 sequence (P30543 whole entry): as above
Details: not given
On to `Cc1c(C)n([C@H](C)c2ccccc2)c2nc(-c3ccccc3)nc(N)c12`, for which the inhibition constant (Ki) was 3710 nM.
For `C[C@H](c1ccccc1)n1c2ccccc2c2c(N)nc(-c3ccncc3)nc21`, the Ki came to 1850 nM.

A further series concerns the target Adenosine receptor A2a (Rattus norvegicus) (UniProt P30543). Described as §3. Type of series: cell membranes. As to conditions: Striatum. Summed up:
as §2
Regarding `Cc1[nH]c2nc(C(C)c3ccccc3)nc(N)c2c1C` (stereo unspecified), the inhibition amounted to 10%.
As to `C[C@H](c1ccccc1)n1c2ccccc2c2c(N)nc(-c3cccnc3)nc21`, the inhibition was found to be 47%.
Consider `Cc1nc2nc(-c3ccccc3)[nH]c(N[C@H](C)c3ccccc3)c-2c1C`, for which the inhibition came out at 23%.

Tested on in a further series: not listed separately
The series is described as follows: Solubility determined in […]-hydrochloride buffer at pH 7.4. Type of series: physicochemical. The settings on record: in the assay text read “50 mM” for “50 nM”. Put shortly: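 10 mM DMSO solution diluted 1:100 into 50 mM TRIS-HCl pH 7.4 (1% DMSO), shaken overnight at room temperature to equilibrium, centrifuged at 1000g, supernatant filtered through cotton. Dilutions analysed by HPLC with UV detection, concentration from calibration curves.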
For `CCC(CO)Nc1nc(-c2ccc(Cl)cc2)nc2c1c(C)c(C)n2[C@H](C)c1ccccc1` (stereo partly specified), the concentration in solution (solubility) came to 11.2 µM (≈ 5.03 µg/mL).
In turn, `C[C@@H](c1ccccc1)n1c2ccccc2c2c(N)nc(-c3ccccn3)nc21` showed a solubility of 5 µM (≈ 1.83 µg/mL).
Still for that read-out and setting: then `Cc1c(C)n([C@H](C)c2ccccc2)c2nc(-c3ccccc3)nc(NCCN)c12`, with 24.2 µM (≈ 9.33 µg/mL); and `C[C@H](c1ccccc1)n1c2ccccc2c2c(N)nc(-c3ccncc3)nc21`, with 3 µM (≈ 1.1 µg/mL).
The compound `CCC(CO)Nc1nc(-c2ccccc2)nc2c1c(C)c(C)n2C1CCCC1` (stereo unspecified) yielded a solubility of 13.2 µM (≈ 5 µg/mL).

A further series addresses Adenosine receptor A2a (Rattus norvegicus) (UniProt P30543). The series can be described thus: Binding affinity against adenosine A2A receptor in rat striatal membrane preparations using [3H]CGS-21680 at 30 uM. Type of series: cell membranes. The settings on record: Striatum. Summed up: as §2
On to `COc1ccccc1-c1nc(N)c2c(C)c(C)n([C@H](C)c3ccccc3)c2n1`, for which the inhibition turned out to be 14%.
The same measure, in the same setting: then `Cc1c(C)n([C@H](C)c2ccccc2)c2nc(-c3ccccc3)nc(NC3CCCC3)c12`, with 19%; and `Cc1c(C)n([C@H](C)c2ccccc2)c2nc(-c3ccccc3O)nc(N)c12`, with 46%; and `Nc1nc(-c2ccccn2)nc2c1c1c(n2-c2ccccc2)CCCC1`, with 42%.
Consider `Cc1c(C)n([C@H](C)c2ccccc2)c2nc(-c3cccnc3)nc(N)c12`, for which the inhibition turned out to be 3%.
Still for that read-out and setting: next, `CCC(CO)Nc1nc(-c2ccc(Cl)cc2)nc2c1c(C)c(C)n2[C@H](C)c1ccccc1` (stereo partly specified): 36%; `Cc1c(C)n([C@H](C)c2ccccc2)c2nc(-c3ccccc3)nc(NCCN)c12`: 2%; `Cc1c(C)n([C@H](C)c2ccccc2)c2nc(C(C)c3ccccc3)nc(N)c12` (stereo partly specified): 38%.
On the same count and under the same terms, next, `Cc1c(C)n([C@H](C)c2ccccc2)c2nc(-c3ccccc3)nc(N[C@@H](C)c3ccccc3)c12`: 26%; `CCC(CO)Nc1nc(-c2ccccc2)nc2c1c(C)c(C)n2C1CCCC1` (stereo unspecified): 22%.
`Cc1c(C)n([C@H](C)c2ccccc2)c2nc(-c3ccccn3)nc(N)c12`: the inhibition was found to be 43%.
Same read-out and setting: next, `Nc1nc(-c2cccnc2)nc2c1c1c(n2-c2ccccc2)CCCC1`: 44%.

A further series has the same target. The series is described as follows: Binding affinity against adenosine A2A receptor in rat striatal membrane preparations at 10 uM. As to conditions: Striatum. The series is classed as cell membranes. Summed up: as §2
`Nc1nc(-c2ccncc2)nc2c1c1c(n2-c2ccccc2)CCCC1` showed an inhibition of 28%.

For a further series the target is unchanged. The series can be described thus: Binding affinity against adenosine A2A receptor in rat striatal membrane preparations at 30 uM. The settings on record: Striatum. Type of series: cell membranes. Put shortly: as §2
`C[C@@H](c1ccccc1)n1c2c(c3c(N)nc(-c4ccccn4)nc31)CCCC2` yielded an inhibition of 38%.
On to `C[C@@H](c1ccccc1)n1c2c(c3c(N)nc(-c4ccncc4)nc31)CCCC2`, for which the inhibition turned out to be 2%.
The same measure, in the same setting: next, `C[C@H](c1ccccc1)n1c2c(c3c(N)nc(-c4cccnc4)nc31)CCCC2`: 46%; `C[C@H](c1ccccc1)n1c2c(c3c(N)nc(-c4cc[n+]([O-])cc4)nc31)CCCC2`: 50%.

In the next series the target is T1, Adenosine receptor A1 (Rattus norvegicus). The series is described as follows: Binding affinity against adenosine A1 receptor in rat brain cortical membrane preparations using [3H]CCPA. The series is classed as cell membranes. As to conditions: concentration not given here. Summed up:
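Rat brain cortical membranes, A1 agonist radioligand [3H]CCPA at 0.5 nM. Compounds dissolved in DMSO, diluted into aqueous buffer, tested at 5-7 concentrations in triplicate, at least three separate experiments. IC50 from nonlinear curve fitting, converted to Ki with Cheng-Prusoff using KD 0.2 nM.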
With `C[C@@H](c1ccccc1)n1c2c(c3c(N)nc(-c4ccncc4)nc31)CCCC2`, the inhibition turned out to be 8%.

For another series the target is unchanged. The series can be described thus: Binding affinity against adenosine A1 receptor in rat brain cortical membrane preparations using [3H]CCPA at 100 uM. The series is classed as cell membranes.
Details: not given
Put shortly: as §1
`Cc1c(C)n([C@H](C)c2ccccc2)c2nc(-c3cccnc3)nc(N)c12` registered an inhibition of 35%.

A further series addresses T3, Adenosine receptor A2a. The series can be described thus: Binding affinity at adenosine A2A receptor in rat striatal membrane preparations using [3H]CGS-21680 at a 30 uM. The series is classed as cell membranes, Striatum.
Details: not given
As for `Cc1c(C)n([C@H](C)c2ccccc2)c2nc(-c3cccs3)nc(N)c12`, the inhibition constant Ki came out at 5400 nM.
On the same count and under the same terms, then `Cc1c(C)n([C@H](C)c2ccccc2)c2nc(-c3ccncc3)nc(N)c12`, with 1300 nM.
Turning to `Cc1c(C)n([C@H](C)c2ccccc2)c2nc(-c3ccco3)nc(N)c12`, the Ki is 490 nM.
The same measure, in the same setting: then `Cc1c(C)n([C@H](C)c2ccccc2)c2nc(-c3cc[n+]([O-])cc3)nc(N)c12`, with 5900 nM; and `Cc1c(C)n([C@H](C)c2ccccc2)c2nc(-c3cnccn3)nc(N)c12`, with 6600 nM.
